Measured values: ChEMBL document CHEMBL1135421, “2-(Anilinomethyl)imidazolines as alpha1 adrenergic receptor agonists: the discovery of alpha1a subtype selective 2'-alkylsulfonyl-substituted analogues” (J Med Chem, 2002)

Legend:
[1] = target: T1, Alpha-2A adrenergic receptor (Homo sapiens, UniProt P08913); assay: Agonist potency at Alpha-2A adrenergic receptor assayed in CHO cells expressing human alpha 2a; type: functional, cell-based
T1 sequence (P08913 whole entry): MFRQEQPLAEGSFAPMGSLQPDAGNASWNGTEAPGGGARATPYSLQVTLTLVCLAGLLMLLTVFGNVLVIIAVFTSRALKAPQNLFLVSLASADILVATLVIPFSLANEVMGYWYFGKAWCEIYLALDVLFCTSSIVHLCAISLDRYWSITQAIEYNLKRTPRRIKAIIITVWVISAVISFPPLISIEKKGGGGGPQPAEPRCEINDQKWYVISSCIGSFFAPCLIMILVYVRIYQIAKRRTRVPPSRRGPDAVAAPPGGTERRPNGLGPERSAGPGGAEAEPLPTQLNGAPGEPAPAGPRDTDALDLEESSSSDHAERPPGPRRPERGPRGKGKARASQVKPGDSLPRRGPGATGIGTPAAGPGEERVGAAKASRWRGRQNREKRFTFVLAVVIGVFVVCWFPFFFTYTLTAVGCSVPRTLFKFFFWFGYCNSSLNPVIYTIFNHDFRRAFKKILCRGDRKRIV

[2] = target: T2, Alpha-1B adrenergic receptor (Homo sapiens, UniProt P35368); assay: Agonist potency at alpha-1b adrenoceptors assayed in rat-1 fibroblasts expressing human alpha-1b; type: functional
T2 sequence (P35368 whole entry): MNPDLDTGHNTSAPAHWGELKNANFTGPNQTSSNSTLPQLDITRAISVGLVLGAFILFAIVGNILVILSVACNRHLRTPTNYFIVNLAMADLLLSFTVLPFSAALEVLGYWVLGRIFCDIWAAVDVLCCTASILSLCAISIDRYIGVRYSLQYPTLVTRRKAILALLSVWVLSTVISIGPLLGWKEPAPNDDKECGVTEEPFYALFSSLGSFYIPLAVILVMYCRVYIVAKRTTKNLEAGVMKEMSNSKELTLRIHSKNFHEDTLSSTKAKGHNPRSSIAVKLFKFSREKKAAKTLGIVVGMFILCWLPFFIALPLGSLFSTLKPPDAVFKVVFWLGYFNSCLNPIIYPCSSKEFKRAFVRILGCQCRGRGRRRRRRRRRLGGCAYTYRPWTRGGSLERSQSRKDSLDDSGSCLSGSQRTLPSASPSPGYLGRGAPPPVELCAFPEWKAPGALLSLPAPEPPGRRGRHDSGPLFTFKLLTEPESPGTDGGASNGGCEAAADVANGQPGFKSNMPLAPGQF
Procedure, shortened: (§1)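 Rat-1 fibroblasts expressing human α1a/α1b/α1d, grown in DMEM with 10% heat-inactivated FBS and 0.6 mg/mL G418, plated 6000 cells/well and cultured 48 h at 37 °C. Loaded 2 h at 37 °C with Calcium Green (4 μM), 0.2% pluronic acid and 2.5 mM probenecid in HEPES buffer pH 7.4. FLIPR read at room temperature: 10 s baseline, then 50 s after compound. 11-point curves as % of 40 μM phenylephrine response, top concentration typically 5 μM.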

[3] = target: T3, Alpha-1A adrenergic receptor (Homo sapiens) (UniProt P35348); assay: (§2) Agonist potency at Alpha-1 adrenergic receptor assayed in rat-1 fibroblasts expressing human Alpha-1 adrenergic receptor; type: functional; procedure, shortened: as §1
T3 sequence (whole entry): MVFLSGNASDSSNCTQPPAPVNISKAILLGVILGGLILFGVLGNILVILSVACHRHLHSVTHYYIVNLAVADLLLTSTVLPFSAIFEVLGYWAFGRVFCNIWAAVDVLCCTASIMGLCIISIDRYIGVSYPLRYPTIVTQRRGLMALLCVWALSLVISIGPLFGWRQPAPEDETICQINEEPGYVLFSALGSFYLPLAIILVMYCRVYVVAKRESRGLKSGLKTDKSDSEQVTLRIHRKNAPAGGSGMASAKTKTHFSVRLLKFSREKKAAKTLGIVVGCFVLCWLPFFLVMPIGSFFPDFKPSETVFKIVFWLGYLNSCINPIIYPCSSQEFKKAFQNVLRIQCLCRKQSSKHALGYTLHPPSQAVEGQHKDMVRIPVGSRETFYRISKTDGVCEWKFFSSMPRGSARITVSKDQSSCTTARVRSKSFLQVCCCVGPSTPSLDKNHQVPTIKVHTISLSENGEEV

[4] = target: T4, Alpha-2A adrenergic receptor (Homo sapiens) (UniProt P08913); assay: Agonist potency at Alpha-2A adrenergic receptor assayed in CHO cells expressing human alpha-2a; type: functional, cell-based
T4 sequence (whole entry): T1 sequence (P08913 whole entry)

[5] = target: T5, Alpha-2C adrenergic receptor (Homo sapiens) (UniProt P18825); assay: Agonist potency at Alpha-2C adrenergic receptor assayed in CHO cells expressing human Alpha-2C adrenergic receptor; type: functional, cell-based
T5 sequence (whole entry): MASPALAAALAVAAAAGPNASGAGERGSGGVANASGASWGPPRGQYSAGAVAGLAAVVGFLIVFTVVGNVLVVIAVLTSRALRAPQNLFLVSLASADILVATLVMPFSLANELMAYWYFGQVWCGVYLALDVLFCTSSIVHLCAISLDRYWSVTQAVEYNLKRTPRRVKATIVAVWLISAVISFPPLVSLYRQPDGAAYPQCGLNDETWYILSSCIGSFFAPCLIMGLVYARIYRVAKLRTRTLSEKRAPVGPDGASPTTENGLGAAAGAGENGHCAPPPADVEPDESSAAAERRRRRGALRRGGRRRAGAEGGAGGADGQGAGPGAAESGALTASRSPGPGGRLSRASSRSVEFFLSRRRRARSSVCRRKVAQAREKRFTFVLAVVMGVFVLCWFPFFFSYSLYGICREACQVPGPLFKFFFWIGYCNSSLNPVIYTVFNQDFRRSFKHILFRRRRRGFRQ

[6] = target: T6, Alpha-1B adrenergic receptor (Homo sapiens) (UniProt P35368); assay: Agonist potency at Alpha-1B adrenergic receptor assayed in rat-1 fibroblasts expressing human Alpha-1B adrenergic receptor; type: functional; procedure, shortened: as §1
T6 sequence (whole entry): T2 sequence (P35368 whole entry)

[7] = target: T5, Alpha-2C adrenergic receptor (Homo sapiens); assay: Efficacy as percentage of the maximal effect observed for nonselective agonist UK-14304 in CHO cells expressing human Alpha-2A adrenergic receptor; type: functional, cell-based
Procedure, shortened: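 Human α2A receptor in CHO cells, cAMP assay. Cells were preincubated with compound or UK14304 for 30 min at 37 °C with IBMX 300 μM. […] Efficacy is relative to the UK14304 maximum.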

[8] = target: T7, Alpha-1A adrenergic receptor (Homo sapiens, UniProt P35348); assay: as §2; type: functional
T7 sequence (P35348 whole entry): T3 sequence (whole entry)
Procedure, shortened: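 Human α1a, α1b or α1d receptors expressed in Rat-1 fibroblasts (DMEM, 10% heat-inactivated FBS, 0.6 mg/mL G418). Cells were plated at 6000/well and grown 48 h at 37 °C. They were loaded 2 h at 37 °C with Calcium Green (4 μM), pluronic acid 0.2% and probenecid 2.5 mM in HEPES buffer pH 7.4, then read by FLIPR at room temperature: 10 s baseline, 50 s after compound. 11-point curves were expressed as % of the 40 μM phenylephrine response; top concentration typically 5 μM.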

CSc1ccccc1NCC1=NCCN1
EC50 [1]: 39.8 nM | EC50 [2]: 2.19 nM

CCCS(=O)(=O)c1ccccc1NCC1=NCCN1
pEC5 [3]: 7.16 | pEC5 [4]: < 5 | pEC5 [5]: 5.5 | pEC5 [6]: < 4

CC(C)S(=O)(=O)c1ccccc1NCC1=NCCN1
Max [7]: 14%

CS(=O)(=O)c1cc(F)ccc1NCC1=NCCN1
EC50 [8]: 437 nM
